Laboratory results taken from paper PMC7255057 (Journal of medicinal chemistry, 2019).

How the values were obtained:
[1] = target: T1, human serum albumin (HSA) (Homo sapiens, UniProt P02768); test: ANS fluorescence binding and competition on HSA; details: for displacement of ANS from HSA: 2.5 μM HSA with 5 or 100 μM ANS
How it was run: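 Fluorescence competition with 2.5 μM HSA and 5 or 100 μM ANS. The test compound was titrated over a concentration range. Excitation was 360 nm, with emission read at 460 and 480 nm to detect blue shifts. Signals were normalised between ANS alone (minimum) and HSA:ANS (maximum). ANS stoichiometry and affinity on HSA were set beforehand by a Sudlow-type titration.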

[2] = target: T2, EPAC1CBD (cAMP-binding domain of hEPAC1, residues 149–318) (Homo sapiens, UniProt O95398); test: NH-HSQC chemical shift titration of EPAC1CBD
T2 sequence (O95398 149-318 isoform O95398-3): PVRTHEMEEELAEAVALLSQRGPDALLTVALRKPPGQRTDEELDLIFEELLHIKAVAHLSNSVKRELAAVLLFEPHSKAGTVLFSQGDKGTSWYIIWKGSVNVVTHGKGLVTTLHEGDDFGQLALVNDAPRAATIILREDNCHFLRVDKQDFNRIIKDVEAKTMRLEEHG
How it was run: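 100 μM human EPAC1 CBD (residues 149–318) in Tris NMR buffer was titrated with test compound, with or without HSA, and read by 1H-15N HSQC. DMSO was 0.5% per 100 μM compound. Compounded chemical-shift changes from 35 residues were least-squares fitted at 1:1, with ΔCCSmax free or fixed, to give Kd or apparent Kd. Peak intensities were normalised to the compound-free sample and averaged (I/I0).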

[3] = Transmission electron microscopy of aggregates; format: physicochemical; details: 200 μM
How it was run: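 Aggregate samples were applied to 400-mesh copper grids freshly coated with continuous amorphous carbon and glow-discharged at 5 mA for 15 s beforehand. Grids were imaged by transmission electron microscopy on a side-mounted cooled 4-megapixel CCD camera.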

[4] = Dynamic light scattering of aggregates/micelles; format: physicochemical; details: for aggregate size range (DLS intensity profile): 500 μM, 2.5% DMSO; for aggregates detectable by DLS in presence of HSA: with HSA
EPAC1CBD [5] = target: T3, EPAC1CBD (Homo sapiens, UniProt O95398); test: Nonspecific interaction with EPAC1CBD by global NH-HSQC intensity losses; format: binding; details: for type of aggregation-based inhibitor: NMR intensity losses and DLS
T3 sequence (O95398 149-318 isoform O95398-3): T2 sequence (O95398 149-318 isoform O95398-3)

[6] = target: T1, human serum albumin (HSA); test: 13C-oleic acid displacement assay on HSA; format: binding; details: 250 μM HSA, 1.5 mM OA
How it was run: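 Recombinant globulin- and fatty-acid-free HSA at 250 μM in 20 mM NaPO4 pH 7.6, 50 mM NaCl in 99.9% D2O, held 37 °C 30 min. 13C-oleic acid (100 mM stock in DMSO-d6, warmed 50 °C 10 min) added to 1.5 mM final, then 37 °C 2 h. {13C–1H}-HSQC recorded with and without test compound at 298 K; site peaks A–H losing intensity mark displacement.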

[7] = SPR on nonfunctionalized gold nanoparticle sensor; format: physicochemical; details: for SPR signal relative to DMSO control: 50 μM and 250 μM, 1.25% DMSO
[8] = target: human serum albumin (HSA) Sudlow sites (Homo sapiens, UniProt P02768); test: Fluorescence competition with dansylated amino acids; format: binding
How it was run: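 Dansylated arginine (Sudlow site 1, 1:1) or dansylated phenylalanine (sites 1 and 2) fluorescence with recombinant fatty-acid-free HSA on a plate reader. Excitation was 370 for both probes, with emission at 460 (DanR) or 480 nm (DanF). Probe affinity and stoichiometry came from direct titration. Competitions used 2.5 μM HSA with 100 μM probe and were least-squares fitted assuming no extra sites.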

EPAC1CBD [9] = target: T3, EPAC1CBD; test: DLS volume profile of EPAC1CBD in presence of ESIs; format: binding

T1 sequence (P02768 25-609): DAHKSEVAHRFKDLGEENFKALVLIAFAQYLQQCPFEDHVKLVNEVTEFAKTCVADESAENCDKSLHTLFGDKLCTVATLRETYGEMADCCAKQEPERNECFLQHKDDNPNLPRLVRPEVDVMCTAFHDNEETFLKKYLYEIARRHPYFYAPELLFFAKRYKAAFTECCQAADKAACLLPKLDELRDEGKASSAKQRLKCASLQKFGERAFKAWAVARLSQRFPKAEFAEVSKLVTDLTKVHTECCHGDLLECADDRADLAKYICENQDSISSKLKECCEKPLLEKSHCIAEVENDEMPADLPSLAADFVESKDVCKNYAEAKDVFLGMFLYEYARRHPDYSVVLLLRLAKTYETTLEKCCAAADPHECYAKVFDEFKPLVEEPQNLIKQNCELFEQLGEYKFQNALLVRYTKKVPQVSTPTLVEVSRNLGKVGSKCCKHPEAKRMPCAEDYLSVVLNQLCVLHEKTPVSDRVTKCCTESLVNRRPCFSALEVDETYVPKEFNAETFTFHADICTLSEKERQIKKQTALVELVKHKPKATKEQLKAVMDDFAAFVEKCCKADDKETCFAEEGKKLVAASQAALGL
Chain of human serum albumin (HSA) Sudlow sites (P02768 25-609): as above

aggregate morphology (TEM) [3]	aggregate size range (DLS intensity profile) [4]	type of aggregation-based inhibitor (EPAC1CBD [5])	displacement of 13C-oleic acid from HSA [6]	Molecule	aggregates detectable by DLS in presence of HSA [4]	displacement of ANS from HSA [1]	EPAC1CBD NH-HSQC signal/intensity loss (EPAC1CBD [5])	SPR signal relative to DMSO control [7]	other results
				O=S(=O)(O)c1cccc2cccc(Nc3ccccc3)c12 [ANS, 8-anilinonaphthalene-1-sulfonic acid]					ANS binding stoichiometry and affinity for HSA ([1]; Scatchard plot): binds up to four sites on HSA with low micromolar affinity
more amorphous morphology	90–600 nm	Type A	displace OA at multiple sites	C[C@@H]1CCc2c(cc(Br)c(F)c2Br)N1C=O [CE3F4R]	no detectable aggregates in the presence of HSA	unable to displace ANS	no more than that caused by DMSO	no significant change in SPR signal	increase of apparent Kd for EPAC1CBD binding caused by HSA ([2]; CE3F4R titration with vs without HSA): 5–10 fold; concentration at which dissociation from EPAC1CBD starts ([2]; presence of HSA): ≥ 750 µM; coaggregate size with TX (DLS) ([4]; TX:CE3F4R 1:2 (0.0075% TX, 200 μM CE3F4R)): around 70 nm; displacement of dansylated amino acids from HSA ([8]; concentrations below CAC): ineffective at displacing either of the dansylated amino acids from HSA; change of EPAC1CBD DLS volume profile (EPAC1CBD [9]; below or above CAC): does not result in any major change in the volume profile of EPAC1CBD
				CN(C)c1cccc2c(S(=O)(=O)N[C@@H](CCCN=C(N)N)C(=O)O)cccc12 [DanR, dansyl-arginine]					Kd ([8]; read-out: Kd for HSA Sudlow's Site I, fluorescence titration): ~25 µM
spherical micellar morphology	90–600 nm	type B	displace OA at multiple sites	CC(C)(C)c1cc(C(=O)/C(C#N)=N/Nc2cccc(Cl)c2)no1 [ESI-09]	no detectable aggregates in the presence of HSA	can fully displace even large excesses of ANS at low micromolar concentrations	substantial signal losses for EPAC1CBD peaks	significant difference for ESI-09 when injected at a concentration that is above its CAC	EPAC1CBD chemical shift changes with HSA relative to those without HSA ([2]; 100 μM ESI-09): < 20%; reduction of average chemical shift changes with HSA vs without HSA ([2]; ESI-09 concentration yielding similar intensity losses): ~ 30%; ESI-09 concentration giving similar signal loss in presence of HSA (EPAC1CBD [5]; compared with 100 μM ESI-09 without HSA): around 400 μM; increase of EPAC1CBD HSQC intensities in presence of HSA (EPAC1CBD [5]; most ESI-09 concentrations): 30–40%; SPR signal with HSA relative to HSA and DMSO control ([7]; 250 μM ESI-09 with 25 μM HSA): no significant SPR signal increase; SPR signal with HSA relative to HSA and DMSO reference ([7]; 500 μM ESI-09 with 25 μM HSA): SPR signal significantly increases; increase of EPAC1CBD size profile (DLS) (EPAC1CBD [9]; ESI concentration above CAC): up to 5 nm
				Triton X-100 [TX]			no significant chemical shift changes or intensity losses		average aggregate/micelle diameter (DLS) ([4]; compound in isolation): about 10 nm
